According to article PMC6279569 (Clinical cancer research : an official journal of the …, 2018):

Assays:
[1] = test system: SK-N-BE(2)c, H82 and H526 cells; assay: DNA combing analysis of replication fork extension; format: cell-based, human; conditions: 0.2 µM, 20 minutes, vs untreated control
Summary of the method: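 Synchronized S-phase cells (DMEM, 10% FBS) pulsed with CldU for 10 min, washed, then IdU for 20 min with or without 0.2 µM compound. Cells lysed on slides and DNA fibres spread. Fibres immunostained for CldU (green) and IdU (red). Segment lengths from more than 30 fibres averaged ± SD. IdU lengths compared with the untreated control by Student's t-test.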

7SM0032 and SAEC cells = assay: Cell cycle analysis by PI flow cytometry, non-malignant cells; format: cell-based, human; conditions: 500 nM AOH1160
Summary of the method: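 7SM0032 cells (hEPM-1 medium) and SAEC (SAGM medium), 37°C, 5% CO2. Seeded at 1×10⁵/ml and attached overnight. Exposed to 500 nM test compound for the indicated time (methods: 6 or 24 h). Fixed in 60% ethanol, stained with propidium iodide, and analysed by flow cytometry. Cell-cycle populations, including sub-G1, were modelled from PI intensity.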

[2] = mouse, in vivo
human TRβ = molecular target: T1, human TRβ (Homo sapiens, UniProt P10828); assay: Human thyroid hormone receptor beta; format: cell-based; conditions: various concentrations, 24 h
T1 sequence (P10828 1-461): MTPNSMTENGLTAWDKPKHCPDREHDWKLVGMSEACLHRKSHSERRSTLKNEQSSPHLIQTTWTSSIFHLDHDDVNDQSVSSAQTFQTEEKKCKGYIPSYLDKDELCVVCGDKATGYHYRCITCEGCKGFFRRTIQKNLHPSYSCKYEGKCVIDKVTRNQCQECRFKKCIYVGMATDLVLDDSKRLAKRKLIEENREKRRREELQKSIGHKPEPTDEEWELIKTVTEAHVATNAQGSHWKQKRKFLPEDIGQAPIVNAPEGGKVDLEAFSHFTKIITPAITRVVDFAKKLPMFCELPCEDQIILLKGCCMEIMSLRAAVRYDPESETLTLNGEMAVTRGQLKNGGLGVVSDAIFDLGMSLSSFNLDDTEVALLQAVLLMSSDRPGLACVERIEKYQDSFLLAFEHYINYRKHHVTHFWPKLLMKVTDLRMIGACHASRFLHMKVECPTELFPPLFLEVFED
Summary of the method: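 Commercial reporter cells constitutively expressing human TRβ, with luciferase driven by a TRβ-responsive promoter. Treated for 24 h with various concentrations of T3 (reference agonist) or test compound. TRβ activity read as luciferase relative luminescence units on a plate reader.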

[3] = Stability in plasma, canine; format: in vitro ADME; conditions: 37°C
Summary of the method: (§1)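 Test compound was incubated in plasma at 37 °C, with aliquots removed at various times. Remaining parent was quantified by LC-MS/MS (UPLC gradient, positive-ion electrospray) and expressed as percent of input concentration.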

[4] = test system: xenograft tumors of SK-N-BE(2)c, SK-N-AS, MDA-MB-468 and H82; assay: In vivo xenograft tumor model; conditions: 40 mg/kg once daily by oral gavage
Recombinant human PCNA = Recombinant human PCNA (Homo sapiens, UniProt P12004); assay: Saturation Transfer Difference; format: binding; conditions: T3 50 µM, AOH1160 expected 16 µM, 1 µM PCNA
Summary of the method: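 Recombinant human PCNA (1 µM) in 15 mM D₂O phosphate buffer, pH 7.2, with 10 µM deuterated DTT and 2% D₆-DMSO. T3 (50 µM) was run with and without test compound; 4 µM DSS served as internal reference for ligand concentration. Spectra were taken at 25 °C, 700 MHz, cryoprobe. Saturation was at 0.9 ppm and reference at −30 ppm, acquired interleaved. STD = (I_Ref − I_STD)/I_Ref.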

[5] = Stability in plasma, Es1e/SCID mice; format: in vitro ADME; conditions: Es1^e/SCID mouse plasma, 37°C
Summary of the method: as §1

Pharmacokinetic = format: in vivo, ES1^e/SCID mice
Summary of the method: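 Test compound was dissolved at 60 °C under nitrogen in vehicle (Kolliphor HS 15, Poloxamer 407, BHA, BHT, propyl gallate). It was diluted to 4 mg/mL in 1:1 water:vehicle just before dosing and given orally at 40 mg/kg to male and female ES1^e/SCID mice. Plasma was taken by cardiac puncture at 0–24 h (3 male + 3 female per time point). Levels were measured by LC-MS/MS (positive ESI, MRM); PK parameters were derived by non-compartmental analysis.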

SK-N-DZ and H524 cells = assay: Cell cycle analysis by PI flow cytometry, cancer cells; format: cell-based, human
[6] = Stability in plasma, human; format: in vitro ADME; conditions: 37°C
Summary of the method: as §1

[7] = test system: non-malignant cells (PBMC, 7SM0032, MCF10A, mammary epithelial cells, small airway epithelial cells); assay: Cell growth, CellTitor-Glo assay, non-malignant cells; format: cell-based; conditions: human PBMCs, 7SM0032 cells
glioblastoma stem cells = assay: Cell growth of glioblastoma stem cells; format: cell-based, human; conditions: 1 µM, 72 hours; PBT003, PBT707, PBT017
Summary of the method: (§2)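 Cells derived from WHO grade IV glioblastoma or primary brain tissue, grown as neurospheres in DMEM/F12 with 20 ng/ml EGF, 20 ng/ml FGF, 5 µg/ml heparin, B27 and 2 mM L-glutamine. Seeded at 5 × 10³/ml or 3 × 10⁴/ml. Given DMSO or 1 µM compound for 72 h. Growth read by CellTiter-Glo luminescence relative to DMSO control, ± S.D.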

normal neural stem cells = assay: Cell growth of normal neural stem cells; format: cell-based; conditions: 1 µM, 72 hours; NSC005-007
Summary of the method: as §2

SK-N-DZ NB cells = assay: Clonogenic assay with cisplatin, SK-N-DZ; format: cell-based, human; conditions: 500 nM AOH1160, 18 h
Summary of the method: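 300 SK-N-DZ cells per 60-mm dish, attached overnight, then treated 18 h with or without various cisplatin concentrations, with or without 500 nM test compound. After two washes, cells were grown 3 weeks in fresh medium changed every 3 d. Colonies were stained with 0.5% crystal violet and counted. Combination index used the Bliss independence model: CI = (E_A+E_B−E_A*E_B)/E_AB.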

[8] = test system: γH2A.X, caspase-3 and caspase-9 in cancer cells; assay: Western blot, cancer cells; format: cell-based, human
Summary of the method: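 Conditions: SK-N-DZ cells with 3 µM AOH39 for 0, 6 or 24 h; cancer cells with 500 nM AOH1160 for the indicated times. Cells were lysed in Laemmli buffer, sonicated, run on 4–12% SDS-PAGE and blotted to nitrocellulose. After 5% milk block, blots were probed for γH2A.X, total H2A.X, cleaved and full-length caspase-3, and cleaved caspase-9. Detection used peroxidase secondaries and ECL.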

7SM0032 cells = assay: TUNEL assay, non-malignant cells; format: cell-based; conditions: 500 nM AOH1160, 24 h
Summary of the method: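 7SM0032 cells (hEPM-1 medium, 37°C, 5% CO2) seeded at 1×10⁵/ml on chamber slides. Once attached, treated with 500 nM compound for 24 h. Fixed and labelled by TUNEL using a TMR-red in situ cell death kit. Red fluorescence at free DNA ends scored as apoptotic cells.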

[9] = Stability in plasma, monkey; format: in vitro ADME; conditions: 37°C
Summary of the method: as §1

[10] = test system: HR-mediated DSB repair in DR-GFP cells; assay: Double stranded DNA break repair assay, DR-GFP; format: cell-based
Summary of the method: (§3)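 U2OS-derived reporter lines carry stable GFP reporters: DR-GFP for HR and EJ5-GFP for end joining. Cells were grown in DMEM/10% FBS, seeded at 2.5×10⁴ cells/cm² and attached overnight. They were lipofected with an I-SceI expression plasmid; after 3 h, medium was replaced with fresh medium containing test compound at various concentrations (DMSO control). GFP-positive fraction was measured by flow cytometry 3 d post-transfection, relative to control.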

γH2A.X in 7SM0032 cells = assay: Western blot, non-malignant cells; format: cell-based, human; conditions: 500 nM AOH1160
Summary of the method: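 7SM0032 cells treated with 500 nM compound for the indicated times, then lysed directly in Laemmli buffer on the plate. Immunoblot membranes blocked in 5% nonfat milk and probed with anti-γH2A.X. Detection with peroxidase-conjugated secondary antibody and ECL.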

SK-N-DZ cells = assay: TUNEL assay, cancer cells; format: cell-based, human; conditions: 500 nM AOH1160, 24 h
Summary of the method: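 Cells were seeded at 1×10⁵/ml on chamber slides. Once attached, they were treated 24 h with 500 nM test compound, then fixed. Apoptosis was detected by TUNEL with a TMR red in situ cell death kit; red TMR fluorescence marks free DNA ends.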

carboxyl esterase, ES-1 = molecular target: T2, carboxyl esterase, ES-1 (Mus musculus, UniProt P23953); assay: Stability in plasma, rodent; format: in vitro ADME
T2 sequence (P23953 19-554): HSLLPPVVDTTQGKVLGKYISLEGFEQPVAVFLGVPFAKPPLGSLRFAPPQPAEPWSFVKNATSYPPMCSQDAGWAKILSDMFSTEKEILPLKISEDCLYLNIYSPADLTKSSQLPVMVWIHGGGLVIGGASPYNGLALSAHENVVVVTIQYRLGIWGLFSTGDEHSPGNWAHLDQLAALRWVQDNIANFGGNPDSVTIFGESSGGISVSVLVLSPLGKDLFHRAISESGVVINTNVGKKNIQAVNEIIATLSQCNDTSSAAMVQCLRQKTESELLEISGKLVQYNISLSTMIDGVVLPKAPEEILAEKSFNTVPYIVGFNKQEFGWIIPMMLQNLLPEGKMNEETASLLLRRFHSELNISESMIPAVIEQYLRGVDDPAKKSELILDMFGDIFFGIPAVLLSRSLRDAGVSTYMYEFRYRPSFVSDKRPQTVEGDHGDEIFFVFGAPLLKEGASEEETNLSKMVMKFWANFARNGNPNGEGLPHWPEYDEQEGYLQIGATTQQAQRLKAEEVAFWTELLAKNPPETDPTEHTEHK
Summary of the method: as §1

[11] = test system: EJ-mediated DSB repair in EJ5-GFP cells; assay: Double stranded DNA break repair assay, EJ5-GFP; format: cell-based; conditions: 4 µM AOH39
Summary of the method: as §3

Recombinant human PCNA, sequence (P12004 whole entry): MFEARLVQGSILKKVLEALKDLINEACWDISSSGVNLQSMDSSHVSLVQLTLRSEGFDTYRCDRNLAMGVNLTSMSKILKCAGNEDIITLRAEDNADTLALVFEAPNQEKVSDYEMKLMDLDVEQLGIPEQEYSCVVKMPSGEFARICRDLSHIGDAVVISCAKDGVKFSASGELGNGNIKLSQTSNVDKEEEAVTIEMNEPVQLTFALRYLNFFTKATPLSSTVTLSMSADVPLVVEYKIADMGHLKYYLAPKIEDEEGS

## O=C(CNC(=O)c1cccc2ccccc12)Nc1ccccc1Oc1ccccc1 [AOH1160]
[1]
  length of IdU-incorporated DNA strands (replication fork extension): significantly shorter IdU-incorporated DNA strands
7SM0032 and SAEC cells
  cell cycle profiles of non-malignant cells: doesn’t significantly change the cell cycle profiles
[2]
  toxicity in repeated dose study: No significant toxicity was observed
Human TRβ
  thyroid hormone activity in TR reporter assay: neither AOH1160 nor AOH39 showed any thyroid hormone activity
[3]
  stability in plasma: stable
[4]; vs vehicle
  tumor burden: significantly reduced tumor burden
[4]; data not shown
  death or weight loss: did not cause any death or significant weight loss
Recombinant human PCNA
  effect on STD values of T3: caused reduction of STD values of T3
[5]
  stability in plasma: stable
Pharmacokinetic; PO, 40 mg/kg
  half-life in vivo: about 3.5 h
  oral availability: available to the animal through the oral dosing route
  peak concentration (CMAX): well above the calculated IC50 of most cancer cell lines
Pharmacokinetic; mouse, in vivo
  metabolites in animal plasma: Metabolites derived from AOH1160 hydroxylation were observed
SK-N-DZ and H524 cells; 500 nM AOH1160
  apoptosis (sub-G1 population): promotes apoptosis
SK-N-DZ and H524 cells; neuroblastoma and small cell lung cancer cells, 500 nM AOH1160
  cell cycle effect: causes cell cycle arrest
[6]
  stability in plasma: stable
[7]
  concentration up to which not significantly toxic: at least 5 µM
Glioblastoma stem cells
  growth of glioblastoma stem cells: inhibited the growth of glioblastoma stem cells
Normal neural stem cells
  growth of normal neural stem cells: without significantly affecting the growth of normal neural stem cells
SK-N-DZ NB cells
  sensitivity to cisplatin, colony formation: more sensitive to cisplatin treatment in the presence of AOH1160
[8]; cancer cells, 500 nM AOH1160
  caspase activation: activation of caspase-3 and caspase-9
  γH2A.X levels: increases γH2A.X levels
7SM0032 cells
  apoptosis by TUNEL in non-malignant cells: Nor does it increase intracellular γH2A.X level (Fig 4b) or induce apoptosis
[9]
  stability in plasma: stable
[10]; various concentrations of AOH1160
  HR-mediated DNA repair: blocks DNA repair in DR-GFP
γH2A.X in 7SM0032 cells
  intracellular γH2A.X level in non-malignant cells: Nor does it increase intracellular γH2A.X level
15 mM D2O phosphate buffer, 2% D6-DMSO, determined by 1D NMR spectra
  maximum concentration achievable under STD NMR condition: approximately 14.5 µM
Not told
  permeability: high permeability
SK-N-DZ cells
  apoptosis by TUNEL: increase in apoptosis
Carboxyl esterase, ES-1; amide hydrolysis
  sensitivity to cleavage by ES-1: sensitive to cleavage by the carboxyl esterase, ES-1
Carboxyl esterase, ES-1; rodent plasma, 37°C
  stability in plasma: not stable

## O=C(CNC(=O)c1cccc2ccccc12)Nc1ccccc1Cc1ccccc1 [AOH39]
Human TRβ
  thyroid hormone activity in TR reporter assay: neither AOH1160 nor AOH39 showed any thyroid hormone activity
SK-N-DZ and H524 cells; SK-N-DZ, 3 µM AOH39, 6 or 24 h
  cell cycle effect: caused cell cycle arrest of cancer cells at the S and, to a larger degree, G2/M phases
SK-N-DZ and H524 cells; SK-N-DZ, 3 µM AOH39, 24 h
  apoptosis (sub-G1 population): cancer cells start to die through apoptosis
[8]; SK-N-DZ, 3 µM AOH39
  intracellular γH2A.X levels: enhanced intracellular γH2A.X levels
[10]; 4 µM AOH39
  HR-mediated DNA repair: inhibited HR-mediated DNA repair
[11]
  EJ-mediated DNA repair: without exerting any statistically significant effect on EJ
